Legend:
Cytomegalovirus = experiment: Antiviral activity against Cytomegalovirus infected in HFF after 72 hrs by luciferase reporter gene assay; format: functional, organism-based; conditions: Human betaherpesvirus 5, 72 h
Summary of the method: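 Human foreskin fibroblasts (HFFs) were infected with CMV and treated with compound across a dose range. Luciferase activity was read at 72 h post infection as a marker of late CMV gene expression. EC50 was derived from this read-out.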

PBMC = experiment: Cytotoxicity against PHA-stimulated human PBMC cells after 48 hrs by Alamar Blue assay; format: cell-based
Summary of the method: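 PBMCs came from 4 consenting healthy volunteers and were stimulated with phytohemagglutinin (10 µg/ml) for 24 h. Drug or vehicle was then added for a further 48 h, and viability was read by AlamarBlue. IC50 is the average of 4 experiments, each run in triplicate.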

[1] = Cytotoxicity against human JURKAT-TALL cells after 48 hrs by Alamar Blue assay; format: functional, cell-based
Summary of the method: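 Jurkat T-ALL cells were treated with compound for 48 h, and growth inhibition was read by AlamarBlue assay to give IC50.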

[2] = Therapeutic index, ratio of IC50 for PHA-stimulated human PBMC cells to IC50 for human JURKAT-TALL cells; format: cell-based; conditions: PHA-stimulated PBMC cells versus JURKAT-TALL cells, read-out: Ratio IC50
Summary of the method: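 The therapeutic index is the IC50 in PHA-stimulated PBMCs (PHA 10 µg/ml for 24 h, then drug for 48 h, AlamarBlue) divided by the IC50 in Jurkat cells (drug for 48 h, AlamarBlue).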

[3] = Selectivity index, ratio of CC50 for HFF to EC50 for Cytomegalovirus

Structure (SMILES) | EC50 (Cytomegalovirus) | IC50 (PBMC) | IC50 [1] | selectivity ratio [2] | Ratio CC50/EC50 [3]
C[C@H]1[C@@H](CC(COP(=O)(Oc2ccccc2)Oc2ccccc2)C[C@H]2O[C@@H]3O[C@@]4(C)CC[C@H]5[C@H](C)CC[C@@H]([C@H]2C)[C@@]35OO4)O[C@@H]2O[C@@]3(C)CC[C@H]4[C@H](C)CC[C@@H]1[C@@]24OO3 (stereo partly specified) | 39 nM | 1480 nM | 100 nM | 14.8 | 1500
C[C@H]1[C@@H](CC(COP(=O)(Oc2ccc(Cl)cc2)Oc2ccc(Cl)cc2)C[C@H]2O[C@@H]3O[C@@]4(C)CC[C@H]5[C@H](C)CC[C@@H]([C@H]2C)[C@@]35OO4)O[C@@H]2O[C@@]3(C)CC[C@H]4[C@H](C)CC[C@@H]1[C@@]24OO3 (stereo partly specified) | 66 nM | > 40000 nM | 152 nM | > 263 | –
CC(C)c1ccc(OP(=O)(OCC(C[C@H]2O[C@@H]3O[C@@]4(C)CC[C@H]5[C@H](C)CC[C@@H]([C@H]2C)[C@@]35OO4)C[C@H]2O[C@@H]3O[C@@]4(C)CC[C@H]5[C@H](C)CC[C@@H]([C@H]2C)[C@@]35OO4)Oc2ccc(C(C)C)cc2)cc1 (stereo partly specified) | 300 nM | > 40000 nM | 511 nM | > 78.3 | –
Cc1cccc(C)c1OP(=O)(OCC(C[C@H]1O[C@@H]2O[C@@]3(C)CC[C@H]4[C@H](C)CC[C@@H]([C@H]1C)[C@@]24OO3)C[C@H]1O[C@@H]2O[C@@]3(C)CC[C@H]4[C@H](C)CC[C@@H]([C@H]1C)[C@@]24OO3)Oc1c(C)cccc1C (stereo partly specified) | 71 nM | > 40000 nM | 296 nM | > 135 | –
C[C@H]1[C@@H](CC(COP(=O)(OC2CCCCC2)OC2CCCCC2)C[C@H]2O[C@@H]3O[C@@]4(C)CC[C@H]5[C@H](C)CC[C@@H]([C@H]2C)[C@@]35OO4)O[C@@H]2O[C@@]3(C)CC[C@H]4[C@H](C)CC[C@@H]1[C@@]24OO3 (stereo partly specified) | 44 nM | 2030 nM | 287 nM | 7.1 | –
C[C@H]1[C@@H](CC(COP(=O)(O)Oc2ccccc2)C[C@H]2O[C@@H]3O[C@@]4(C)CC[C@H]5[C@H](C)CC[C@@H]([C@H]2C)[C@@]35OO4)O[C@@H]2O[C@@]3(C)CC[C@H]4[C@H](C)CC[C@@H]1[C@@]24OO3 (stereo partly specified) | > 300 nM | > 40000 nM | 7440 nM | – | –
C[C@H]1[C@@H](CC(CO)C[C@H]2O[C@@H]3O[C@@]4(C)CC[C@H]5[C@H](C)CC[C@@H]([C@H]2C)[C@@]35OO4)O[C@@H]2O[C@@]3(C)CC[C@H]4[C@H](C)CC[C@@H]1[C@@]24OO3 (stereo partly specified) | 160 nM | – | – | – | –
C[C@H]1[C@@H](CC(COP(=S)(Oc2ccccc2)Oc2ccccc2)C[C@H]2O[C@@H]3O[C@@]4(C)CC[C@H]5[C@H](C)CC[C@@H]([C@H]2C)[C@@]35OO4)O[C@@H]2O[C@@]3(C)CC[C@H]4[C@H](C)CC[C@@H]1[C@@]24OO3 (stereo partly specified) | 78 nM | > 40000 nM | 1750 nM | > 22.9 | –
C[C@H]1[C@@H](CC(COP2(=O)Oc3ccccc3-c3ccccc3O2)C[C@H]2O[C@@H]3O[C@@]4(C)CC[C@H]5[C@H](C)CC[C@@H]([C@H]2C)[C@@]35OO4)O[C@@H]2O[C@@]3(C)CC[C@H]4[C@H](C)CC[C@@H]1[C@@]24OO3 (stereo partly specified) | 72 nM | 2280 nM | 220 nM | 10.4 | –
C[C@H]1[C@@H](CC(COP2(=S)Oc3ccccc3-c3ccccc3O2)C[C@H]2O[C@@H]3O[C@@]4(C)CC[C@H]5[C@H](C)CC[C@@H]([C@H]2C)[C@@]35OO4)O[C@@H]2O[C@@]3(C)CC[C@H]4[C@H](C)CC[C@@H]1[C@@]24OO3 (stereo partly specified) | 70 nM | > 40000 nM | 1930 nM | > 20.7 | –
CO[C@H]1O[C@@H]2O[C@@]3(C)CC[C@H]4[C@H](C)CC[C@@H]([C@H]1C)[C@@]24OO3 | 5300 nM | > 100000 nM | > 30000 nM | – | –
COc1cccc2c1C(=O)c1c(O)c3c(c(O)c1C2=O)C[C@@](O)(C(=O)CO)C[C@@H]3O[C@H]1C[C@H](N)[C@H](O)[C@H](C)O1 [DOXORUBICIN] | – | 271 nM | 9.6 nM | – | –
C[C@H]1[C@H](OC(=O)CCC(=O)O)O[C@@H]2O[C@@]3(C)CC[C@H]4[C@H](C)CC[C@@H]1[C@@]24OO3 [SODIUM ARESUNATE] | 18500 nM | 27400 nM | 6890 nM | 4 | –

From ChEMBL document CHEMBL2390864, “Artemisinin-derived dimer phosphate esters as potent anti-cytomegalovirus (anti-CMV) and anti-cancer agents: a structure-activity study” (Bioorg Med Chem, 2013)
